Laboratory results from ChEMBL document CHEMBL4152188, “Design, synthesis and biological evaluation of C(4) substituted monobactams as antibacterial agents against multidrug-resistant Gram-negative bacteria” (Eur J Med Chem, 2018).
In brackets after ≈: the same amount, converted by molar mass.

Tests used:
Format in all cases: functional
[1] = test system: Escherichia coli; assay: Antibacterial activity against extended-spectrum beta-lactamase producing Escherichia coli isolate 212648 after 18 hrs by CLSI broth microdilution method; details: isolate 212648, 18 h
[2] = test system: Escherichia coli; assay: Selectivity index, ratio of MIC for against extended-spectrum beta-lactamase producing Escherichia coli isolate 208687 to MIC for extended-spectrum beta-lactamase producing Escherichia coli isolate 208687 in presence of BPL
[3] = test system: Escherichia coli; assay: Antibacterial activity against Escherichia coli isolate 210737 after 18 hrs by CLSI broth microdilution method; details: isolate 210737, 18 h
[4] = test system: Escherichia coli; assay: Antibacterial activity against extended-spectrum beta-lactamase producing Escherichia coli isolate 208687 after 18 hrs by CLSI broth microdilution method; details: isolate 208687, 18 h
[5] = test system: Escherichia coli; assay: Antibacterial activity against extended-spectrum beta-lactamase producing Escherichia coli isolate 208687 after 18 hrs in presence of BPL by CLSI broth microdilution method; details: isolate 208687, 18 h
In short: (§1)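 CLSI broth microdilution against clinical isolates (ESBL E. coli, KPC-2 MDR K. pneumoniae, IMP-4 MDR P. aeruginosa; five per species). Iron limitation: Mueller-Hinton broth supplemented with 16 mg/liter 2,2'-bipyridyl to complex iron and induce iron uptake systems. Read-out: MIC.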

[6] = test system: Escherichia coli; assay: Antibacterial activity against Escherichia coli isolate 210737 after 18 hrs in presence of BPL by CLSI broth microdilution method; details: isolate 210737, 18 h; in short: as §1
[7] = test system: Escherichia coli; assay: Selectivity index, ratio of MIC for against Escherichia coli isolate 210737 to MIC for Escherichia coli isolate 210737 in presence of BPL
[8] = test system: Escherichia coli; assay: Antibacterial activity against extended-spectrum beta-lactamase producing Escherichia coli isolate 212648 after 18 hrs in presence of BPL by CLSI broth microdilution method; details: isolate 212648, 18 h; in short: as §1
[9] = test system: Escherichia coli; assay: Selectivity index, ratio of MIC for against extended-spectrum beta-lactamase producing Escherichia coli isolate 212648 to MIC for extended-spectrum beta-lactamase producing Escherichia coli isolate 212648 in presence of BPL
[10] = test system: Escherichia coli; assay: Antibacterial activity against extended-spectrum beta-lactamase producing Escherichia coli isolate 209285 after 18 hrs by CLSI broth microdilution method; details: isolate 209285, 18 h
[11] = test system: Escherichia coli; assay: Antibacterial activity against extended-spectrum beta-lactamase producing Escherichia coli isolate 209285 after 18 hrs in presence of BPL by CLSI broth microdilution method; details: isolate 209285, 18 h; in short: as §1
[12] = test system: Escherichia coli; assay: Selectivity index, ratio of MIC for against extended-spectrum beta-lactamase producing Escherichia coli isolate 209285 to MIC for extended-spectrum beta-lactamase producing Escherichia coli isolate 209285 in presence of BPL
[13] = test system: Escherichia coli; assay: Antibacterial activity against extended-spectrum beta-lactamase producing Escherichia coli isolate 106342 after 18 hrs by CLSI broth microdilution method; details: isolate 106342, 18 h
[14] = test system: Escherichia coli; assay: Antibacterial activity against extended-spectrum beta-lactamase producing Escherichia coli isolate 106342 after 18 hrs in presence of BPL by CLSI broth microdilution method; details: isolate 106342, 18 h; in short: as §1
[15] = test system: Escherichia coli; assay: Selectivity index, ratio of MIC for against extended-spectrum beta-lactamase producing Escherichia coli isolate 106342 to MIC for extended-spectrum beta-lactamase producing Escherichia coli isolate 106342 in presence of BPL
[16] = test system: Klebsiella pneumoniae; assay: Antibacterial activity against KPC-2 producing Klebsiella pneumoniae isolate 212423 after 18 hrs by CLSI broth microdilution method; details: isolate 212423, 18 h
[17] = test system: Klebsiella pneumoniae; assay: Antibacterial activity against KPC-2 producing Klebsiella pneumoniae isolate 212423 after 18 hrs in presence of BPL by CLSI broth microdilution method; details: isolate 212423, 18 h; in short: as §1
[18] = test system: Klebsiella pneumoniae; assay: Selectivity index, ratio of MIC for against KPC-2 producing Klebsiella pneumoniae isolate 212423 to MIC for against KPC-2 producing Klebsiella pneumoniae isolate 212423 in presence of BPL
[19] = test system: Klebsiella pneumoniae; assay: Antibacterial activity against KPC-2 producing Klebsiella pneumoniae isolate 209632 after 18 hrs by CLSI broth microdilution method; details: isolate 209632, 18 h
[20] = test system: Klebsiella pneumoniae; assay: Antibacterial activity against KPC-2 producing Klebsiella pneumoniae isolate 209632 after 18 hrs in presence of BPL by CLSI broth microdilution method; details: isolate 209632, 18 h; in short: as §1
[21] = test system: Klebsiella pneumoniae; assay: Selectivity index, ratio of MIC for against KPC-2 producing Klebsiella pneumoniae isolate 209632 to MIC for against KPC-2 producing Klebsiella pneumoniae isolate 209632 in presence of BPL
[22] = test system: Klebsiella pneumoniae; assay: Antibacterial activity against KPC-2 producing Klebsiella pneumoniae isolate 209735 after 18 hrs by CLSI broth microdilution method; details: isolate 209735, 18 h
[23] = test system: Klebsiella pneumoniae; assay: Antibacterial activity against KPC-2 producing Klebsiella pneumoniae isolate 209735 after 18 hrs in presence of BPL by CLSI broth microdilution method; details: isolate 209735, 18 h; in short: as §1
[24] = test system: Klebsiella pneumoniae; assay: Selectivity index, ratio of MIC for against KPC-2 producing Klebsiella pneumoniae isolate 209735 to MIC for against KPC-2 producing Klebsiella pneumoniae isolate 209735 in presence of BPL
[25] = test system: Klebsiella pneumoniae; assay: Antibacterial activity against KPC-2 producing Klebsiella pneumoniae isolate 212232 after 18 hrs by CLSI broth microdilution method; details: isolate 212232, 18 h
[26] = test system: Klebsiella pneumoniae; assay: Antibacterial activity against KPC-2 producing Klebsiella pneumoniae isolate 212232 after 18 hrs in presence of BPL by CLSI broth microdilution method; details: isolate 212232, 18 h; in short: as §1
[27] = test system: Klebsiella pneumoniae; assay: Selectivity index, ratio of MIC for against KPC-2 producing Klebsiella pneumoniae isolate 212232 to MIC for against KPC-2 producing Klebsiella pneumoniae isolate 212232 in presence of BPL
[28] = test system: Klebsiella pneumoniae; assay: Antibacterial activity against KPC-2 producing Klebsiella pneumoniae isolate 212229 after 18 hrs by CLSI broth microdilution method; details: isolate 212229, 18 h
[29] = test system: Klebsiella pneumoniae; assay: Antibacterial activity against KPC-2 producing Klebsiella pneumoniae isolate 212229 after 18 hrs in presence of BPL by CLSI broth microdilution method; details: isolate 212229, 18 h; in short: as §1
[30] = test system: Klebsiella pneumoniae; assay: Selectivity index, ratio of MIC for against KPC-2 producing Klebsiella pneumoniae isolate 212229 to MIC for against KPC-2 producing Klebsiella pneumoniae isolate 212229 in presence of BPL
[31] = test system: Pseudomonas aeruginosa; assay: Antibacterial activity against IMP-4 producing Pseudomonas aeruginosa isolate 212886 after 18 hrs by CLSI broth microdilution method; details: isolate 212886, 18 h
[32] = test system: Pseudomonas aeruginosa; assay: Antibacterial activity against IMP-4 producing Pseudomonas aeruginosa isolate 212886 after 18 hrs in presence of BPL by CLSI broth microdilution method; details: isolate 212886, 18 h; in short: as §1
[33] = test system: Pseudomonas aeruginosa; assay: Selectivity index, ratio of MIC for against IMP-4 producing Pseudomonas aeruginosa isolate 212886 to MIC for against IMP-4 producing Pseudomonas aeruginosa isolate 212886 in presence of BPL
[34] = test system: Pseudomonas aeruginosa; assay: Antibacterial activity against IMP-4 producing Pseudomonas aeruginosa isolate 209471 after 18 hrs by CLSI broth microdilution method; details: isolate 209471, 18 h
[35] = test system: Pseudomonas aeruginosa; assay: Antibacterial activity against IMP-4 producing Pseudomonas aeruginosa isolate 209471 after 18 hrs in presence of BPL by CLSI broth microdilution method; details: isolate 209471, 18 h; in short: as §1
[36] = test system: Pseudomonas aeruginosa; assay: Selectivity index, ratio of MIC for against IMP-4 producing Pseudomonas aeruginosa isolate 209471 to MIC for against IMP-4 producing Pseudomonas aeruginosa isolate 209471 in presence of BPL
[37] = test system: Pseudomonas aeruginosa; assay: Antibacterial activity against IMP-4 producing Pseudomonas aeruginosa isolate 208247 after 18 hrs by CLSI broth microdilution method; details: isolate 208247, 18 h
[38] = test system: Pseudomonas aeruginosa; assay: Antibacterial activity against IMP-4 producing Pseudomonas aeruginosa isolate 208247 after 18 hrs in presence of BPL by CLSI broth microdilution method; details: isolate 208247, 18 h; in short: as §1
[39] = test system: Pseudomonas aeruginosa; assay: Selectivity index, ratio of MIC for against IMP-4 producing Pseudomonas aeruginosa isolate 208247 to MIC for against IMP-4 producing Pseudomonas aeruginosa isolate 208247 in presence of BPL
[40] = test system: Pseudomonas aeruginosa; assay: Antibacterial activity against IMP-4 producing Pseudomonas aeruginosa isolate 209321 after 18 hrs by CLSI broth microdilution method; details: isolate 209321, 18 h
[41] = test system: Pseudomonas aeruginosa; assay: Antibacterial activity against IMP-4 producing Pseudomonas aeruginosa isolate 209321 after 18 hrs in presence of BPL by CLSI broth microdilution method; details: isolate 209321, 18 h; in short: as §1
[42] = test system: Pseudomonas aeruginosa; assay: Selectivity index, ratio of MIC for against IMP-4 producing Pseudomonas aeruginosa isolate 209321 to MIC for against IMP-4 producing Pseudomonas aeruginosa isolate 209321 in presence of BPL
[43] = test system: Pseudomonas aeruginosa; assay: Antibacterial activity against IMP-4 producing Pseudomonas aeruginosa isolate 207272 after 18 hrs by CLSI broth microdilution method; details: isolate 207272, 18 h
[44] = test system: Pseudomonas aeruginosa; assay: Antibacterial activity against IMP-4 producing Pseudomonas aeruginosa isolate 207272 after 18 hrs in presence of BPL by CLSI broth microdilution method; details: isolate 207272, 18 h; in short: as §1
[45] = test system: Pseudomonas aeruginosa; assay: Selectivity index, ratio of MIC for against IMP-4 producing Pseudomonas aeruginosa isolate 207272 to MIC for against IMP-4 producing Pseudomonas aeruginosa isolate 207272 in presence of BPL

- MIC [1]: 1 µg/mL (≈ 1.78 µM)
- MIC [3]: 0.5 µg/mL (≈ 0.892 µM)
- MIC [4]: 0.5 µg/mL (≈ 0.892 µM)
- MIC [5]: 0.25 µg/mL
- MIC [6]: 0.5 µg/mL
- MIC [8]: 0.25 µg/mL
- MIC [10]: 0.5 µg/mL (≈ 0.892 µM)
- MIC [11]: 0.125 µg/mL
- MIC [13]: 0.5 µg/mL (≈ 0.892 µM)
- MIC [14]: 0.25 µg/mL
- MIC [16]: 0.5 µg/mL (≈ 0.892 µM)
- MIC [17]: 0.25 µg/mL
- MIC [19]: 4 µg/mL (≈ 7.14 µM)
- MIC [20]: 1 µg/mL
- MIC [22]: 16 µg/mL (≈ 28.5 µM)
- MIC [23]: 4 µg/mL
- MIC [25]: 4 µg/mL (≈ 7.14 µM)
- MIC [26]: 0.5 µg/mL
- MIC [28]: 0.5 µg/mL (≈ 0.892 µM)
- MIC [29]: 0.125 µg/mL
- MIC [31]: 16 µg/mL (≈ 28.5 µM)
- MIC [32]: 16 µg/mL
- MIC [34]: 16 µg/mL (≈ 28.5 µM)
- MIC [35]: 8 µg/mL
- MIC [37]: 8 µg/mL (≈ 14.3 µM)
- MIC [38]: 8 µg/mL
- MIC [40]: 16 µg/mL (≈ 28.5 µM)
- MIC [41]: 16 µg/mL
- MIC [43]: 8 µg/mL (≈ 14.3 µM)
- MIC [44]: 8 µg/mL
Structure (SMILES): COC[C@@H]1[C@H](NC(=O)/C(=N\OC(c2cc(=O)c(O)cn2O)C(C)C)c2csc(N)n2)C(=O)N1S(=O)(=O)O (stereo not given in full)
- Selectivity Index [2]: 2
- Selectivity Index [7]: 1
- Selectivity Index [9]: 4
- Selectivity Index [12]: 4
- Selectivity Index [15]: 2
- Selectivity Index [18]: 2
- Selectivity Index [21]: 4
- Selectivity Index [24]: 4
- Selectivity Index [27]: 8
- Selectivity Index [30]: 4
- Selectivity Index [33]: 1
- Selectivity Index [36]: 2
- Selectivity Index [39]: 1
- Selectivity Index [42]: 1
- Selectivity Index [45]: 1
